Measured values: ChEMBL document CHEMBL1143356, “Synthesis and characterization of a peripherally restricted CB1 cannabinoid antagonist, URB447, that reduces feeding and body-weight gain in mice” (Bioorg Med Chem Lett, 2009)
Values belong to the compound of their own block, whether it stands above or below them. The source made the active and inactive calls. The rule behind the calls is not given here.

Legend:
Cannabinoid receptor 2 = Cannabinoid receptor 2 (Homo sapiens, UniProt P34972); test: Displacement of [3H]WIN-55212-2 from human CB2 receptor expressed in CHO-K1 cells by liquid scintillation counting; type: cell-based
Cannabinoid receptor 2, sequence (P34972 whole entry): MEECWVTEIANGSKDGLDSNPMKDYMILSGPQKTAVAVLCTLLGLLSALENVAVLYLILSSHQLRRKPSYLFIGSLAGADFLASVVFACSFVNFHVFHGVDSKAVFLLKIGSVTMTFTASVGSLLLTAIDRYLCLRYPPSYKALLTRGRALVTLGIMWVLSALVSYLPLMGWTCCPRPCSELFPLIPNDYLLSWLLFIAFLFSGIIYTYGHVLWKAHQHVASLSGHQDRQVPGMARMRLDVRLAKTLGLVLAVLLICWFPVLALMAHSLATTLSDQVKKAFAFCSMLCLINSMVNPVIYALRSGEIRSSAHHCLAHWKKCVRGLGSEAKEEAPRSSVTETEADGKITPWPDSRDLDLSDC

Cannabinoid receptor 1 [1] = target: T1, Cannabinoid receptor 1 (Rattus norvegicus, UniProt P20272); test: Displacement of [3H]WIN-55212-2 from CB1 receptor in rat cerebellar membrane by liquid scintillation counting; type: cell membranes, Cerebellum
T1 sequence (P20272 whole entry): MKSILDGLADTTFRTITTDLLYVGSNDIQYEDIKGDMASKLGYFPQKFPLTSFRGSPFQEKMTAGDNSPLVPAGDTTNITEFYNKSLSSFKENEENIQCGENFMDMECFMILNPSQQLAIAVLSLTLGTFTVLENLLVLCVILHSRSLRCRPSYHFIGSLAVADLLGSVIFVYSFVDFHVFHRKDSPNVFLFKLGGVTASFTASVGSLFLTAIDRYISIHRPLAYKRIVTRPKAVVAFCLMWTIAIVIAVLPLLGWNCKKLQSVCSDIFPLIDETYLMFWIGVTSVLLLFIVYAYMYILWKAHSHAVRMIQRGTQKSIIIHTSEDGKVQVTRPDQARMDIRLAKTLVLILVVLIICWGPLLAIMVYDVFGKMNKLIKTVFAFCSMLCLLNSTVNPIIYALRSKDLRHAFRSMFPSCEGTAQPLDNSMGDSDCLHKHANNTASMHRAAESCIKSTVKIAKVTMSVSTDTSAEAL

[2] = target: Cannabinoid receptor 2 (Mus musculus) (UniProt P47936); test: Agonist activity at mouse CB2 receptor expressed in HEK293 cells assessed as inhibition of isoproterenol-induced cAMP accumulation at 1 uM by radioimmunoassay; type: functional, cell-based
Cannabinoid receptor 2 (Mus musculus), sequence (P47936 whole entry): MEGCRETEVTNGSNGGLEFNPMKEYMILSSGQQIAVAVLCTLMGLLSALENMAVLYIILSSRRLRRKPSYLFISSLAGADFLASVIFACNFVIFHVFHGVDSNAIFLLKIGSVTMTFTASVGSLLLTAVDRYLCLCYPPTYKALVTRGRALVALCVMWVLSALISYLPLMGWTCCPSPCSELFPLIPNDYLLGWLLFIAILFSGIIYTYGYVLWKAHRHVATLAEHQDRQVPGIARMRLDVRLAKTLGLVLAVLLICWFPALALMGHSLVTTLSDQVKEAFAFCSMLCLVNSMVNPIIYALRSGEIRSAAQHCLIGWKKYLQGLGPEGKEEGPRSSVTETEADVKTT
How it was run: (§1)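 Stably transfected HEK cells carrying mouse CB2. Rinse in HEPES buffer (15 min), preincubate with IBMX 10 mM (15 min), then incubate with IBMX ± isoproterenol 10 μM (15 min), all at 37 °C in a shaking bath. Cannabinoid is present in both the preincubation and the incubation.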

Mus musculus [3] = test: Anorexic activity in Swiss mouse assessed as reduction of food intake at 20 mg/kg, ip administered 30 mins before dark onset after 24 hrs; type: functional, organism-based; set-up: dose 20 mg/kg
How it was run: (§2)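 Male Swiss mice (20-25 g) housed singly in automated feeding cages after 4 days of habituation. Dose i.p. in saline/10% PEG-400/10% Tween-80 before dark onset. Weight of food removed is logged continuously and expressed as food per kg body weight.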

[4] = target: Cannabinoid receptor 1 (Rattus norvegicus) (UniProt P20272); test: Antagonist activity at CB1 receptor in rat cerebellar membrane by [35S]GTPgammaS binding assay; type: functional, cell membranes; conditions: Cerebellum
Cannabinoid receptor 1 (Rattus norvegicus), sequence (P20272 whole entry): as the sequence (P20272 whole entry) above
How it was run: (§3)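 Rat cerebellar membranes (20 μg) from freshly dissected cerebella. Incubate 90 min at 30 °C with 0.05 nM [35S]GTPγS and graded compound concentrations, in 20 mM Tris pH 7.4 with 5 mM MgCl2, 0.1 M NaCl, 30 μM GDP, adenosine deaminase, 0.02% BSA and PMSF. Run ± 10 μM WIN-55212-2. Stop by centrifugation at 4 °C, wash the pellet, and count by liquid scintillation.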

Mus musculus [5] = test: Antiobesity activity in ob/ob mouse assessed as reduction of body weight gain at 20 mg/kg, ip once daily for 2 weeks; type: functional, organism-based; set-up: dose 20 mg/kg
Mus musculus [6] = test: Antianalgesic activity in Swiss mouse assessed as inhibition of (R)-methanandamide-induced analgesic effect at 20 mg/kg, ip administered 30 mins before (R)-methanandamide challenge measured for 45 mins by formalin planter test; type: functional, organism-based; set-up: dose 20 mg/kg
How it was run: (§4)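 Formalin test in mice. Inject 10 μL of 5% formaldehyde (vehicle: saline/5% PEG-400/5% Tween-80) into the plantar paw, with (R)-methanandamide dissolved in the formalin. Give the antagonist i.p. 30 min before formalin. A blinded observer scores paw licking and biting for 45 min (phase I 0-15 min, phase II 15-45 min).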

[7] = Lipophilicity, log P of the compound; type: physicochemical; conditions: octanol/water
Mus musculus [8] = test: Effect on motor activity in Swiss mouse assessed as number of light beam interruptions projecting across each cage at 20 mg/kg, ip; type: functional, organism-based; set-up: dose 20 mg/kg
How it was run: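 Male Swiss mice in the automated cages, dosed i.p. in saline/PEG-400/Tween-80 vehicle. Activity is counted as light-beam interruptions, recorded at the same time as feeding.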

Cannabinoid receptor 1 [9] = target: T1, Cannabinoid receptor 1; test: Antagonist activity at CB1 receptor in rat cerebellar membrane assessed as inhibition of WIN-55212-2-induced [35S]GTPgammaS binding by liquid scintillation counting; type: functional, cell membranes, Cerebellum; how it was run: as §3
[10] = Plasma concentration in Swiss mouse at 20 mg/kg, ip after 30 mins; type: ADME, organism-based; set-up: dose 20 mg/kg, route intraperitoneal; conditions: read-out: Cmax
How it was run: (§5)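 Mice dosed i.p. Blood and snap-frozen tissue are extracted in CH3OH:CHCl3:H2O and analysed by LC/MS on a cyano column with a water/methanol gradient containing acetic acid and ammonium acetate, at 0.4 mL/min.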

Mus musculus [11] = test: Inhibition of WIN-55212-2-induced catalepsy in Swiss mouse at 20 mg/kg ip administered 30 mins before WIN-55212-2 challenge measured after 30 mins by ring catalepsy test; type: functional, organism-based; set-up: dose 20 mg/kg
How it was run: (§6)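 Mice dosed i.p. Ring test scored by a blinded observer as total time cataleptic during a 3-min observation.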

Mus musculus [12] = test: Inhibition of WIN-55212-2-induced hypothermia in Swiss mouse assessed as change in body temperature at 20 mg/kg ip administered 30 mins before WIN-55212-2 challenge; type: functional, organism-based; set-up: dose 20 mg/kg
How it was run: (§7)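 Mice dosed i.p. Rectal temperature taken with a digital probe and reported as change from baseline.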

[13] = Drug level in Swiss mouse white adipose tissue at 20 mg/kg, ip after 15 mins; type: ADME, organism-based; set-up: dose 20 mg/kg, route intraperitoneal; conditions: in vivo, 0.25 h; how it was run: as §5
Mus musculus [14] = test: Anorexic activity in Swiss mouse assessed as reduction of food intake at 5 mg/kg, ip administered 30 mins before dark onset after 24 hrs; type: functional, organism-based; set-up: dose 5 mg/kg; how it was run: as §2
[15] = target: Cannabinoid receptor 2 (Mus musculus) (UniProt P47936); test: Agonist activity at mouse CB2 receptor expressed in HEK293 cells assessed as cAMP accumulation at 1 uM by radioimmunoassay; type: functional, cell-based; how it was run: as §1
Mus musculus [16] = test: Inhibition of WIN-55212-2-induced catalepsy in Swiss mouse at 5 mg/kg ip administered 30 mins before WIN-55212-2 challenge measured after 30 mins by ring catalepsy test; type: functional, organism-based; set-up: dose 5 mg/kg; how it was run: as §6
Mus musculus [17] = test: Inhibition of WIN-55212-2-induced hypothermia in Swiss mouse assessed as change in body temperature at 2 mg/kg ip administered 30 mins before WIN-55212-2 challenge; type: functional, organism-based; set-up: dose 2 mg/kg; how it was run: as §7
Mus musculus [18] = test: Antiobesity activity in ob/ob mouse assessed as reduction of food intake at 20 mg/kg, ip once daily for 2 weeks; type: functional, organism-based; set-up: dose 20 mg/kg
Mus musculus [19] = test: Antianalgesic activity in Swiss mouse assessed as inhibition of (R)-methanandamide-induced analgesic effect at 2 mg/kg, ip administered 30 mins before (R)-methanandamide challenge measured for 45 mins by formalin planter test; type: functional, organism-based; set-up: dose 2 mg/kg; how it was run: as §4

- IC50 (Cannabinoid receptor 2): > 1000 nM
- IC50 (Cannabinoid receptor 1 [1]): > 1000 nM
SMILES: Cc1[nH]c(-c2ccccc2)c(N)c1C(=O)c1ccccc1

- Activity [2]: 14.3 pmol
- IC50 (Cannabinoid receptor 2): 41 nM
- Activity [4]: inactive
- logP [7]: 6.39
- EC50 (Cannabinoid receptor 1 [9]): 4900 nM
- concentration at 0.5 h [10]: 596 nM
- IC50 (Cannabinoid receptor 1 [1]): 313 nM
- Cmax [13]: 42 nmol/g
- Activity [15]: 5.9 pmol
SMILES: Cc1c(C(=O)c2ccccc2)c(N)c(-c2ccccc2)n1Cc1ccc(Cl)cc1
- Activity (Mus musculus [3]): inactive
- Activity (Mus musculus [5]): Active
- Activity (Mus musculus [6]): Active
- Activity (Mus musculus [8]): inactive
- Activity (Mus musculus [11]): inactive
- Activity (Mus musculus [12]): inactive
- Activity (Mus musculus [14]): inactive

SMILES: Cc1c(C(=O)NN2CCCCC2)nn(-c2ccc(Cl)cc2Cl)c1-c1ccc(Cl)cc1
- Activity (Mus musculus [16]): Active
- Activity (Mus musculus [17]): Active
- Activity (Mus musculus [18]): Active
- Activity (Mus musculus [19]): Active

SMILES: Cc1c(C(=O)NC2C3CC4CC(C3)CC2C4)cc(-c2ccccc2)n1Cc1ccc(Cl)cc1 (configuration not stated)
- IC50 (Cannabinoid receptor 2): 11 nM
- IC50 (Cannabinoid receptor 1 [1]): 70 nM

SMILES: Cc1c(C(=O)c2ccccc2)cc(-c2ccccc2)n1Cc1ccc(Cl)cc1
- IC50 (Cannabinoid receptor 2): 498 nM
- IC50 (Cannabinoid receptor 1 [1]): > 1000 nM

SMILES: Cc1c(C(=O)NN2CCCCC2)cc(-c2ccccc2)n1Cc1ccc(Cl)cc1
- IC50 (Cannabinoid receptor 2): > 1000 nM
- IC50 (Cannabinoid receptor 1 [1]): > 1000 nM

SMILES: Cc1c(C(=O)NC2CC3CCC2C3)cc(-c2ccccc2)n1Cc1ccc(Cl)cc1 (configuration not stated)
- IC50 (Cannabinoid receptor 2): 420 nM
- IC50 (Cannabinoid receptor 1 [1]): > 1000 nM

SMILES: Cc1c(C(=O)NC2C3CC4CC(C3)CC2C4)c(Br)c(-c2ccccc2)n1Cc1ccc(Cl)cc1 (configuration not stated)
- IC50 (Cannabinoid receptor 2): 123 nM
- IC50 (Cannabinoid receptor 1 [1]): > 1000 nM
